Source: paper PMC9902323 (Clinical Drug Investigation, 2023)

Tests used:
albumin = details: after s.c. administration and absorption into the circulation; cited from earlier work
Pharmacokinetics = type: in vivo, human; details: single s.c. dose 5.6 U/kg; p < 0.001
[1] = test system: individuals with type 2 diabetes; experiment: Safety assessments; type: in vivo, human; details: all injection regions; N (%) of 25
How it was run: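 Over three treatment periods, 25 participants with type 2 diabetes each received one 5.6 U/kg s.c. dose per region (thigh, abdomen, upper arm), stayed in-house to 60 h, and underwent a 36–60 h glucose clamp at 7.5 mmol/L. Monitoring covered adverse events, labs, vital signs and examination. Hypoglycaemia levels: 1, plasma glucose <3.9 and ≥3.0 mmol/L; 2, <3.0 mmol/L; 3, severe cognitive impairment needing assistance.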

In the case of insulin icodec, the Binding to albumin (albumin) is listed as “binds strongly to albumin”, the “Cmax after single dose higher for upper arm versus thigh” value (Pharmacokinetics) is listed as 24% and the “Participants reporting adverse events” value [1] is listed as 12 (48%) participants.
